NPY-Y1 antag – NPY-Y1 (human) receptor antagonism | 200,000 compounds, 1% hits | inhibition, % at 3.6 µM | AID 1040 | HEK293-CNG Y1 cells, membrane potential fluorescence; NPY at EC95, then isoproterenol;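 active means inhibition above the campaign mean inhibition of all tested compounds plus 3 SD, cut at about 20% in these data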;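 further: 0% = DMSO wells given NPY plus isoproterenol and 100% = isoproterenol alone without NPY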
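Benchmarks – high control isoproterenol alone, low control NPY with isoproterenol · Material – HEK293 Y1/CNG channel cell line · Times – dye 3 h, compound 60 min room temperature, stimulation 45 min · Probe or stimulus – NPY (25 nM), isoproterenol (1 µM), Ro 20-1724 (25 µM) · Evaluation – % inhibition of NPY effect · Signal – fluorescence, membrane potential probe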
NPY-Y2 antag – blocks the human neuropeptide Y Y2 receptor. P49146. NPY-Y2 expressing cells, antagonist mode. inhibition, % at 2.7 µM. 140,000 compounds, 0.99% hits. AID 793; in the data active means inhibition above about 17%;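 further: 0% = vehicle with agonist challenge and 100% = reference antagonist with challenge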
Target sequence (P49146 whole entry, looked up): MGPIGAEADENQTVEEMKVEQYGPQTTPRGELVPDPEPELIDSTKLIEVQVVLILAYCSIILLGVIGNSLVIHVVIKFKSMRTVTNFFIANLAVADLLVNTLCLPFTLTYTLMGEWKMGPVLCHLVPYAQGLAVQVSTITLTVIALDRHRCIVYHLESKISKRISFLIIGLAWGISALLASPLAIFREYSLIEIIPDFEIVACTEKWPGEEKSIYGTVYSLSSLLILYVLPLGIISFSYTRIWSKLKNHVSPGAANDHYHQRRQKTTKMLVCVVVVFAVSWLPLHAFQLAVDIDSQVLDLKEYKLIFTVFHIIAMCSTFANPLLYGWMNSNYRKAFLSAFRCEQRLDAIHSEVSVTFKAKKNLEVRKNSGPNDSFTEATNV
EP2 modulator – EP2 receptor (human) modulation; P43116; EP2-expressing cells, cAMP HTRF FRET, PGE2 co-stimulation; induction, % at 25 µM; 260,000 compounds, 0.83% hits; AID 940;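 active means compounds whose cAMP rise, as percent of the full-agonist control response, exceeds 60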;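 further: rat C6 glioma line stably carrying human EP2 under a CMV promoter; the protocol text gives 20 µM as final concentration; 100% = response of wells given 1 µM PGE2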
NPY1 pot ag – potentiators or agonists of human neuropeptide Y receptor Y1; P25929; NPY-Y1 expressing cells, potentiator/agonist activation; activation, % at 3.6 µM; 220,000 compounds, 0.37% hits; AID 1304; in the data active means activation above about 33%, passing the limit was not always enough;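 further: cells stimulated with NPY at EC10 then isoproterenol at EC100; 0% = low agonist plus stimulus and 100% = saturating agonist plus stimulus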
PGE2 EP2 inh – inhibitors of human EP2 prostaglandin E2 receptor. P43116. C6 glioma cells expressing human EP2, cAMP TR-FRET; cells stimulated with saturating PGE2. inhibition, % at 25 µM. 260,000 compounds, 0.52% hits. AID 1422;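 active means percent inhibition above 40 after rounding to a whole number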;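 further: rat C6 glioma host cells with rolipram phosphodiesterase inhibitor present; the protocol text gives 20 µM as final concentration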
NPY2 pot ag – human NPY-Y2 potentiation or agonism, primary screen | P49146 | cells expressing NPY-Y2, potentiator/agonist read-out | activation, % at 3.6 µM | 220,000 compounds, 0.45% hits | AID 1359; in the data active means activation above about 27%;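 further: cells stimulated with NPY near EC25 plus isoproterenol at EC100; 0% = vehicle plus submaximal agonist and 100% = vehicle plus saturating agonist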
The depositor's hits bear a star; x = no result given; + = active, no number; ! = a repeat was not active. An excerpt weighted towards active compounds, which were near 2.8% of everything screened.

SMILES	NPY-Y1 antag	NPY-Y2 antag	EP2 modulator	NPY1 pot ag	PGE2 EP2 inh	NPY2 pot ag
C[C@]12Cc3cnc(-c4ccccc4)nc3C[C@@H]1CC[C@H]1[C@H]2CC[C@@]2(C)[C@H]1CC[C@]2(C)O	x	x	0	x	49*	x
Cc1cccc(OP(N)(=O)Oc2cccc(C)c2)c1	x	x	0	-2	4	5
O=C1C(Cl)=C(Cl)C(=O)C(Cl)=C1Cl	x	x	-36	x	109*	x
c1cncc(CNCC2CCCCC2)c1	x	x	-2	x	7	x
Nc1ccccc1O.O.O=C(O)[C@H]1[O][Sb][O][C@H]1C(=O)O	x	x	-4	x	54*	x
CCn1nc(CC(=O)N(CCN(C)C)Cc2ccc(F)cc2)c2ccccc2c1=O	x	x	-31	x	4	x
CC12CCC3C(CC=C4CC(O)CCC43C)C1C/C(=C\N1CCCC1)C2=O (centres undefined)	x	x	-5	21	6	-7
O=C1NC(=O)N(c2ccccc2)C(=O)/C1=C\C=C\c1ccccc1	x	x	-43	15	21	9
C[C@@H](O)CN(CCN(C[C@@H](C)O)C[C@@H](C)O)C[C@@H](C)O.O=[N+]([O-])O.[Cu]	x	x	14	x	41*	x
Cc1[nH]c2ccc(F)cc2c1CC(=O)N(CCN(C)C)Cc1ccc(F)cc1	x	x	-88	x	6	x
COc1cc2c(cc1/C=C/[N+](=O)[O-])OCO2	1	x	-122	29	103*	20
Cn1ccnc1C1(O)CC2CCC(C1)N2CC(=O)NCCc1ccccc1 (centres undefined)	x	x	37	x	x	x
C=CCN1C(=O)NC(=O)/C(=C/C=C/c2ccccc2)C1=O	0	x	-67	2	129*	1
N[C@H](Cc1ccc2oc3cc(=O)c4ccccc4c-3nc2c1)C(=O)O	x	x	-18	x	68*	x
Cc1ccc(C2=CCN(CC(=O)N(C)C3CCCCC3)CC2)o1	x	x	-23	x	x	x
CCCN1CCc2cccc3c2[C@H]1Cc1ccc(O)c(O)c1-3	x	x	40	x	43*!	x
C=CCSc1nc2ccccc2c(=O)n1-c1ccccc1C	x	x	78*	x	5	x
Cc1ccc(CN2CCNCC2)cc1	x	x	-25	x	16	x
c1ccc(CCNCc2c[nH]c3ccccc23)cc1	x	x	-89	x	7	x
COc1ccccc1/C=C/CN1C2CCC1CC(O)(c1nccn1C)C2 (centres undefined)	x	x	11	x	7	x
CCCn1c(C(=O)c2ccc(OC)c(OC)c2)nc2ccccc21	x	x	34	x	15	x
NC(=O)c1ccc(N=Nc2c(O)[nH]c(=O)[nH]c2=O)cc1	-3	-1	-2	-21	8	8
Oc1c(Cl)c(Cl)c(Cl)c(Cl)c1Cl (tested in a mixture with another compound)	x	x	-21	x	65*	x
Cc1cccc(N2C(=O)NC(=O)/C(=C\C=C\c3ccco3)C2=O)c1	x	x	-109	4	44*	-31
CN1/C(=C\C=C\C2=[N+](C)c3ccc4ccccc4c3C2(C)C)C(C)(C)c2ccccc21	+	+	-46	-558	114*	-329
SMILES	NPY-Y1 antag	NPY-Y2 antag	EP2 modulator	NPY1 pot ag	PGE2 EP2 inh	NPY2 pot ag
Cc1cc(OC(=O)CCNC(=O)OC(C)(C)C)c2c3c(c(=O)oc2c1)CCC3	1	-4	-43	-13	10	68*
C=C[C@@H]1C[C@@]1(C)[C@@H](NP(=O)(c1ccccc1)c1ccccc1)c1ccccc1	38*	23*	41	-34	8	-6
CCOC(=O)C1(c2ccccc2)CCN(CC(=O)Nc2cccc3ccccc23)CC1	0	9	63*	-4	6	-5
CCN1CC2(CO)CCC(O)C34C5CC6C(OC)CC(O)(C5C6OC)C(O)(C(OC)C23)C14 (centres undefined)	x	x	-10	x	9	x
O=c1c2ccccc2[se]n1-c1ccccc1	-2	2	-2	14	47*!	22
COc1cc2cc(c1Cl)N(C)C(=O)C[C@H](OC(=O)C(C)C)[C@]1(C)O[C@H]1[C@@H](C)[C@H]1C[C@](O)(NC(=O)O1)[C@@H](OC)/C=C\C=C(\C)C2	x	x	23	x	52*	x
CCN(CCNc1ccc([N+](=O)[O-])c2cccnc12)S(=O)(=O)c1ccc(Cl)cc1	7	9	-23	6	11	13
O=C(CNC(=O)OCc1ccccc1)Nc1ccc(Br)cc1C(=O)c1ccccc1Cl	2	6	55	-13	8	-6
CCC(CC)N1CCN(Cc2cc(OC)c(OC)c(OC)c2)CC1	x	x	-28	x	4	x
COc1ccc(C[C@@H]2C(=O)N[C@H](C)C(=O)N(C)[C@@H]3C(=O)N(C)[C@@H](Cc4ccc(O)c(c4)Oc4ccc(cc4)[C@H]3O)C(=O)N[C@@H](C)C(=O)N[C@H](C)C(=O)N2C)cc1	x	x	27	x	43*	x
C=C(c1ccccc1)P(=O)(O)O	1	0	12	-18	8	-10
CN1CCc2cc(O)cc3c2[C@H]1Cc1ccc(O)c(O)c1-3	x	x	13	x	102*!	x
CC(=O)Nc1ccc(NC(=O)CN2C3CCC2CC(O)(c2ccco2)C3)cc1 (centres undefined)	x	x	-43	x	x	x
COc1cc2c3cc1Oc1c(O)c(OC)cc4c1[C@@H](Cc1ccc(cc1)Oc1cc(ccc1O)C[C@@H]3N(C)CC2)N(C)CC4	x	x	-7	x	48*	x
c1ccc2c(N3CCNCC3)cccc2c1	x	x	1	x	8	x
Cc1ccc2c(c1)C(=O)CC1(CCNCC1)O2	x	x	-25	x	7	x
CCCCC[CH2][Hg][n+]1c[nH]c2nc(N)[nH]c(=S)c21	x	x	-28	x	100*	x
CC(=O)OC1=CC2=CC[C@H]3[C@@H]4CCC(=O)[C@@]4(C)CC(=O)[C@]3(S)[C@]2(C)CC1	x	x	-1	x	63*	x
COc1ccccc1CNC(=O)CN1C2CCC1CC(O)(c1ccco1)C2 (centres undefined)	x	x	-4	x	x	x

Source: PubChem BioAssay (several laboratories)
